Legend:
Format in all cases: functional
[1] = tested on: MCF7; test: Growth inhibition of human MCF7 cells after 48 hrs by sulforhodamine B assay; settings: MCF7, 48 h
Summary of the method: (§1)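 Sulforhodamine B colorimetric assay following the NCI standard protocol, with doxorubicin as positive control. Each compound was tested at four concentrations in 10-fold dilutions (0.25 to 250). GI50, the concentration giving 50% growth reduction versus untreated control cells, was derived from dose–response curves.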

[2] = tested on: K562; test: Growth inhibition of human K-562 cells after 48 hrs by sulforhodamine B assay; settings: K562, 48 h; summary of the method: as §1
[3] = tested on: 786-0; test: Growth inhibition of human 786-0 cells after 48 hrs by sulforhodamine B assay; settings: 786-0, 48 h; summary of the method: as §1
[4] = tested on: HT-29; test: Growth inhibition of human HT-29 cells after 48 hrs by sulforhodamine B assay; settings: HT-29, 48 h; summary of the method: as §1
[5] = Growth inhibition of human NCI-460 cells after 48 hrs by sulforhodamine B assay; settings: NCI-460, 48 h; summary of the method: as §1
[6] = tested on: OVCAR; test: Growth inhibition of human OVCAR cells after 48 hrs by sulforhodamine B assay; summary of the method: as §1
[7] = tested on: UACC-62; test: Growth inhibition of human UACC-62 cells after 48 hrs by sulforhodamine B assay; settings: UACC-62, 48 h; summary of the method: as §1
[8] = Growth inhibition of human PCO3 cells after 48 hrs by sulforhodamine B assay; settings: PCO3, 48 h; summary of the method: as §1

Row | Compound | GI50 [1] [µM] | TGI [1] [µM] | GI50 [2] [µM] | LC50 (concentration causing 50% net cell kill) [2] [µM] | TGI [2] [µM] | GI50 [3] [µM] | TGI [3] [µM] | GI50 [4] [µM] | TGI [4] [µM] | GI50 [5] [µM] | LC50 (concentration for 50% net cell kill) [5] [µM] | TGI [5] [µM] | GI50 [6] [µM] | TGI [6] [µM] | GI50 [7] [µM] | TGI [7] [µM] | GI50 [8] [µM] | LC50 (concentration killing 50% of cells) [8] [µM] | TGI [8] [µM] | LC50 (concentration killing 50% of cells, NCI protocol) [7] [µM] | further results
1 | CSc1nnc(-c2cc3c([nH]c4ccccc43)c(-c3ccccc3)n2)o1 | 12.2 | 31.3 | 0.43 | 74.7 | 10.4 | 32 | > 100 | 16.2 | > 100 | 3.42 | > 100 | 74.7 | 0.01 | 0.1 | 99.5 | > 100 | 23.6 | > 100 | 86.6 |  | LC50 (concentration killing 50% of cells) [1]: > 100 µM; LC50 (concentration killing 50% of the cells, NCI protocol) [6]: 1.6 µM
2 | COc1ccc(-c2nc(-c3nnc(SC)o3)cc3c2[nH]c2ccccc23)cc1 | 31.2 | > 100 | 0.18 |  | > 100 | > 100 | > 100 | > 100 | > 100 | 1.28 | > 100 | 56.6 | 2.13 | > 100 | 29.1 | > 100 | > 100 |  | > 100 |  | 
3 | S=c1[nH]nc(-c2cc3c([nH]c4ccccc43)c(-c3ccccc3)n2)o1 | 25.5 | > 100 | 15.3 | > 100 | 54.4 | 27.9 | > 100 | 25.5 | > 100 | 20.6 |  | > 100 | 31.8 | > 100 | > 100 | > 100 | 25.5 |  | > 100 |  | 
4 | Oc1ccc(-c2nc(-c3n[nH]c(=S)o3)cc3c2[nH]c2ccccc23)cc1 | 88.7 | > 100 | 21.5 | > 100 | 87 | 94.9 | > 100 | > 100 | > 100 | > 100 |  | > 100 | > 100 | > 100 | > 100 | > 100 | 81.1 |  | > 100 |  | 
5 | O=[N+]([O-])c1cccc(-c2nc(-c3n[nH]c(=S)o3)cc3c2[nH]c2ccccc23)c1 | 27.9 | > 100 | 11 | > 100 | 86.7 | 32.4 | > 100 | 27.9 | > 100 | 73.4 |  | > 100 | 22.3 | > 100 | 24.1 | > 100 | 12.2 | > 100 | 35.7 |  | 
6 | COc1cc(-c2nc(-c3n[nH]c(=S)o3)cc3c2[nH]c2ccccc23)ccc1O | 32.2 | > 100 | 31.7 |  | > 100 | 22.4 | > 100 | 17.3 | > 100 | 89.3 |  | > 100 | 5.87 | > 100 | 17.3 | 47.9 | 25.9 | > 100 | 97.3 | > 100 | 
7 | CSc1nnc(-c2cc3c([nH]c4ccccc43)c(-c3ccc(O)cc3)n2)o1 | 7.42 | 23.4 | 10.8 |  | 28.8 | 11.8 | 24.8 | 12.8 | 35 | 17.8 | > 100 | 73.4 | 13.5 | 35 | 19.1 | > 100 | 10.5 | 59.2 | 24.8 |  | LC50 (concentration killing 50% of cells) [1]: 80.3 µM; CC50 ([3]; read-out: LC50 (the source's name)): 51.9 µM; LC50 (concentration killing 50% of the cells present at the start) [4]: > 100 µM; LC50 (concentration killing 50% of the cells, NCI protocol) [6]: 100 µM
8 | S=c1[nH]nc(-c2cc3c([nH]c4ccccc43)c(-c3ccccc3Cl)n2)o1 | 26.9 | > 100 | 20.3 | > 100 | 74 | 27.9 | > 100 | 17.4 | > 100 | 20.8 |  | > 100 | 45.9 | > 100 | 18.1 | 80.1 | 21.4 |  | > 100 | > 100 | 
9 | CN(C)c1ccc(-c2nc(-c3n[nH]c(=S)o3)cc3c2[nH]c2ccccc23)cc1 | 18.8 |  | 9.55 |  |  | 14.7 |  | 40.5 |  | 19.1 |  |  | 14.7 |  | 23.8 |  | 14.7 |  |  |  | 
10 | O=[N+]([O-])c1ccc(-c2nc(-c3n[nH]c(=S)o3)cc3c2[nH]c2ccccc23)cc1 | 27.6 | > 100 | 46.7 |  | > 100 | 73.1 | > 100 | 31.3 | > 100 | > 100 |  | > 100 | > 100 | > 100 | 38 | > 100 | 26 | > 100 | 99.2 |  | 
11 | CSc1nnc(-c2cc3c([nH]c4ccccc43)c(-c3cccc([N+](=O)[O-])c3)n2)o1 | 79.8 | > 100 | 21.3 | > 100 | 81.5 | > 100 | > 100 | 68.1 | > 100 | 24.5 | > 100 | 99.2 | 21.3 | > 100 | 16.4 | 69.4 | 44.2 |  | > 100 | > 100 | 
12 | COc1ccc(-c2nc(-c3n[nH]c(=S)o3)cc3c2[nH]c2ccccc23)cc1 | 24.9 | 97 | 26.4 |  | > 100 | 31.6 | > 100 | 20.3 | 55.3 | 9.2 |  | > 100 | > 100 | > 100 | 16.8 | 47.2 | 17.3 | > 100 | 41.1 | > 100 | LC50 (concentration killing 50% of cells) [1]: > 100 µM; LC50 (concentration killing 50% of the cells present at the start) [4]: > 100 µM

From ChEMBL document CHEMBL1151684, “Synthesis and antitumoral activity of novel 3-(2-substituted-1,3,4-oxadiazol-5-yl) and 3-(5-substituted-1,2,4-triazol-3-yl) beta-carboline derivatives” (2008)
